# According to ChEMBL document CHEMBL4414562, “Discovery of the First in Vivo Active Inhibitors of the Soluble Epoxide Hydrolase Phosphatase Domain” (J Med Chem, 2019):
# Activity calls are given as the source filed them. The calls are words filed in the database; no cut-off is given here.
# Experiments:
# [1] = molecular target: T1, Peroxisome proliferator-activated receptor delta (Homo sapiens) (UniProt Q03181); assay: Activation of Gal4-fused human PPARbeta/delta LBD transfected in HEK293T cells at 10 uM after 12 to 14 hrs by luciferase reporter gene assay; format: cell-based
# T1 sequence (whole entry): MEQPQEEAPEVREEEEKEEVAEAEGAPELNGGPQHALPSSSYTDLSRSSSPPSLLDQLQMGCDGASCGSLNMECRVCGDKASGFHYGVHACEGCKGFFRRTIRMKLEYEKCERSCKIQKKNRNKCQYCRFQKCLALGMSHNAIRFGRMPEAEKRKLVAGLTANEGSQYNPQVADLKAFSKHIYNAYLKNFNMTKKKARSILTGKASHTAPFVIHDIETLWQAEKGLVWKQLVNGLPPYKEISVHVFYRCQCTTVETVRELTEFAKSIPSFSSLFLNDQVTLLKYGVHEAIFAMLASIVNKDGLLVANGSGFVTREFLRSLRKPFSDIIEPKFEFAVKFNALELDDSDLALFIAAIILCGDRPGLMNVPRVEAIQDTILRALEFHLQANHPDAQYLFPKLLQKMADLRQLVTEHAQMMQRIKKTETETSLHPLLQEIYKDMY
# Summary of the method: (§1)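 Gal4–human nuclear receptor LBD fusion (pFA-CMV-hNR-LBD) co-transfected with pFR-Luc and pRL-SV40 (Lipofectamine LTX) into HEK293T cells seeded the day before. 5 h post-transfection, compound added in Opti-MEM with 0.1% DMSO and incubated 12−14 h. Dual-Glo firefly/Renilla luciferase read. Activation expressed relative to reference agonist at 1 μM. Triplicates, ≥3 independent experiments.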
# [2] = molecular target: T2, Retinoic acid receptor RXR-alpha (Homo sapiens) (UniProt P19793); assay: Activation of Gal4-fused human RXRalpha LBD transfected in HEK293T cells at 10 uM after 12 to 14 hrs by luciferase reporter gene assay; format: cell-based; summary of the method: as §1
# T2 sequence (whole entry): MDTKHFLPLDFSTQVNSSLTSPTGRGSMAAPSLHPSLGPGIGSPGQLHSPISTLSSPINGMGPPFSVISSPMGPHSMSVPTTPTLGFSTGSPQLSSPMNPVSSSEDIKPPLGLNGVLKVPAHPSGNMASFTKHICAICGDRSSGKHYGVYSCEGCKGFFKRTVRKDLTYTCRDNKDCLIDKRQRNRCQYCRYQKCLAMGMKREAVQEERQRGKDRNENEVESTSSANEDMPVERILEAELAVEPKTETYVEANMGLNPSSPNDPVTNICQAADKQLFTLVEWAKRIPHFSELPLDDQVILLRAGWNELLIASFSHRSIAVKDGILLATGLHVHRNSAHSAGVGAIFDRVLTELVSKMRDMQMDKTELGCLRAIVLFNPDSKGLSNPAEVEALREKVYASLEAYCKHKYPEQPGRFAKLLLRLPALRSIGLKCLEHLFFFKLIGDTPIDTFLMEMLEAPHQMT
# [3] = molecular target: T3, Bifunctional epoxide hydrolase 2 (Mus musculus, UniProt P34914); assay: Inhibition of hydrolase activity of full length mouse soluble epoxide hydrolase pre-incubated for 30 mins before PHOME substrate addition by fluorescence based assay
# T3 sequence (P34914 whole entry): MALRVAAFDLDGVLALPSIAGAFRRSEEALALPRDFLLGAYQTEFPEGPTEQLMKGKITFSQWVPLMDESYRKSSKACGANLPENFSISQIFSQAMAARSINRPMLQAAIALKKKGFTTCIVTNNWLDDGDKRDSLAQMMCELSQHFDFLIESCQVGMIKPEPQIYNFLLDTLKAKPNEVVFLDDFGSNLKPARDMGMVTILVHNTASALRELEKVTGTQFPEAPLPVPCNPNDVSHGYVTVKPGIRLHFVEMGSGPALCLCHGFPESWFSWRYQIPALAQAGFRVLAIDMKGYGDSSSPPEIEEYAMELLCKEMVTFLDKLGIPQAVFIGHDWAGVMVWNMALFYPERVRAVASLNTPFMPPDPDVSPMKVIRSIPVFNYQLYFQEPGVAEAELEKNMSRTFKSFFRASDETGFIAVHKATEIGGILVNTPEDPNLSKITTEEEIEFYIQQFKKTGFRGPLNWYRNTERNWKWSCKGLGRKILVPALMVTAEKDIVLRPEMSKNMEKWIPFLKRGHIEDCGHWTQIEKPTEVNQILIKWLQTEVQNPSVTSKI
# Summary of the method: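 Hydrolase assay with 0.1 μM full-length enzyme in Bis-Tris pH 7 containing 0.1 mg/mL BSA and 0.01% Triton X-100. […] Reaction started with PHOME (50 μM final). 6-Methoxynaphthaldehyde fluorescence (ex 330/em 465 nm) read every minute for 45 min. Triplicates.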
# [4] = molecular target: T4, Oxysterols receptor LXR-beta (Homo sapiens) (UniProt P55055); assay: Activation of Gal4-fused human LXRbeta LBD transfected in HEK293T cells at 10 uM after 12 to 14 hrs by luciferase reporter gene assay; format: cell-based; summary of the method: as §1
# T4 sequence (whole entry): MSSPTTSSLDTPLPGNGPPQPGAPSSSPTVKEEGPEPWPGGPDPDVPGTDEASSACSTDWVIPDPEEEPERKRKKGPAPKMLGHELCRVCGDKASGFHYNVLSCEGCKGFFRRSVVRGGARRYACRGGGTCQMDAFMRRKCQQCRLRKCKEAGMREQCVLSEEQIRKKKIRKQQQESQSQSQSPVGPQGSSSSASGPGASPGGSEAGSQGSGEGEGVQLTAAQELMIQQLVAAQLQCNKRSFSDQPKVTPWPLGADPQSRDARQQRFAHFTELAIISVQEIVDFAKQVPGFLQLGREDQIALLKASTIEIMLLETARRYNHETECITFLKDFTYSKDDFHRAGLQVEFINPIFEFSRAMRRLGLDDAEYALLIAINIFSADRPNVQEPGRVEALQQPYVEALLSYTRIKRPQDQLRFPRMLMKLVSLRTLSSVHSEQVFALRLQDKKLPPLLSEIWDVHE
# [5] = molecular target: T3, Bifunctional epoxide hydrolase 2; assay: Inhibition of phosphatase activity of full length mouse soluble epoxide hydrolase pre-incubated for 30 mins before FDP substrate addition by fluorescence based assay
SMILES,Activity [1],Activity [2],IC50 [3],Activity [4],IC50 [5]
O=C(O)CCc1nc(-c2ccccc2)c(-c2ccccc2)o1 [OXAPROZIN],inactive,14.4%,> 300 µM,inactive,35.5 µM
O=C(O)CCCc1nc(-c2ccc(Cl)c(Cl)c2)c(-c2ccccc2)o1,inactive,77%,> 30 µM,inactive,> 30 µM
